Measurements as given in the EternaBench riboswitch data.

System: MS2 coat protein
Assay: apparent Kd, MS2 coat protein; higher = weaker binding; RNA-MaP array; FMN 200 µM where present
How it was run: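 The apparent Kd comes from binding curves fitted cluster by cluster, filtered, and summarised as a median. Those curves followed SNAP-549-labelled MS2 coat protein from 0.7 or 1.5 nM, doubling to 3 µM, on Illumina sequencing-chip clusters where stalled E. coli RNA polymerase had transcribed the designs, without and then with constant ligand. The buffer was 100 mM Tris-HCl pH 7.5, 80 mM KCl, 4 mM MgCl2, BSA, DTT, yeast tRNA and Tween-20, and green signal was normalised to red-channel RNA signal and control-cluster median Fmax.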

[1] = designed as: ON switch for flavin mononucleotide, no ligand
[2] = ligand present: flavin mononucleotide, designed as: ON switch for flavin mononucleotide
[3] = designed as: OFF switch for flavin mononucleotide, no ligand
[4] = ligand present: flavin mononucleotide, designed as: OFF switch for flavin mononucleotide

Sequence | apparent Kd [1] | apparent Kd [2] | apparent Kd [3] | apparent Kd [4]
AACCAACAUGAGGAUCACCCAUGUCAACCCAAGCGAGGAUAUCCGAGAAUAACAAUGGGAGGAGAAGGCGCGACCU | 73.4 nM | 55.6 nM |  | 
AACCGCGACCGGCCUGGCACGUCGAGAAGGGUACGUGACUUGCUUUACAUGAGGAUCACCCAUGUACAGGAUAUCGAAUAGCCG |  |  | 8.4 nM | 11 nM
AACGAAGAGGAGAAGGGUGAUGGGUCCUCAUGACCCGGAGGGCCGCGGCACAGGAUAUCCAUGUCACAUGAGGAUCACCCAUGU | 123 nM | 18.5 nM |  | 
AACGCACGAGAUGGCUGGGAUACUAAGGAUAUGACAUGAGGAUCACCCAUGUACGCGAUCCAUGGUCAGAAGGUAGUAAUUCGC |  |  | 37 nM | 91.2 nM
AACGCGUCAGGAUAUAGCGUAAUUUAGGUAGUACGACCAUACUAGAAGGGACAUGAGGAUCACCCAUGUGGGUA |  |  | 212 nM | 118 nM
AACGCGUCAGGAUAUGCCAUAAAUUACGUAGUACGACCAUAGUAGAAGGGACAUGAGGAUCACCCAUGUGGGUA |  |  | 177 nM | 137 nM
AACGGGUGGGUAGGAUAUGGCUAUGUCUCAUUGCUAGAAGGACCAGCUGCUACAUGAGGAUCACCCAUGUCGUAGUGCACCCAC | 93.2 nM | 24.5 nM |  | 
AACGUUCGAGGAUAUGUGGCGCUGCACAUGAGGAUCACCCAUGUGAGGACUUGCAGCAUCACAGAAGGUGACCUGC |  |  | 94 nM | 84.6 nM
AAGAAACAUGAGGAUCACCCAUGUAAGAUAAACACAGGAUAUGCGAAAAGAAACAAAGAAGCAGAAGGGUGAAGAA | 68.2 nM | 19.7 nM |  | 
AAGAAGUCAGGAUAUGCAUGGCGGGACUUGCGUCGUGGCGUGCAGAAGGGACAUGAGGAUCACCCAUGUAAAGC |  |  | 49.8 nM | 42.4 nM
AAGACCAGAGGAUAUCAGACGCGGCACAUGAGGAUCACCCAUGUAUUCCCGUCUGCCGACUGAGAAGGUUGGAAAG |  |  | 12.5 nM | 17 nM
AAGACGUAAGGAUAUAUUAUGGGACAAUGAAGGAAGAUAAAACAUGAGGAUCACCCAUGUAGAAGGUGCAAAGA |  |  | 45.9 nM | 41.5 nM
AAGAUCCCUGUUAGGAUAUAGAGAUCGCCUGGGUCCUAGAAGGAACAUGAGGAUCACCCAUGUGACGUAUAUGU |  |  | 100 nM | 228 nM
AAGCGAAAGCUAAAAUAUCUAUCAGAGGAUAUUUAUGAUACAUGAGGAUCACCCAUGUGGCACUGGGAGAAGGCUGAUAGAUAA | 11.6 nM | 6.15 nM |  | 
AAGCGGGUCUUCAGGGUAAUGAACAUGAGGAUCACCCAUGUGCAGGAUAUGACGGAUCCGCACCGUCAGAAGGGCACUAAGUAC |  |  | 24.6 nM | 69.9 nM
AAGGAGUGAGGAUAUGCUGCUCGUCACUUGCGUGAUGAGUAGCAGAAGGCACAUGAGGAUCACCCAUGUAAAAA |  |  | 41.5 nM | 49.7 nM
AAGGGACAUGAGGAUCACCCAUGUUCGAAAGACGAUGGAUCGCAGGAUAUCCAGUGUUAGAGAGAGGAGAAGGGUGAUCCUAUU | 36.3 nM | 27.7 nM |  | 
AAGUACGUAAAGAAGGCGCGGGCAACCAUUCUGCGAGGAUAUUUACAUGAGGAUCACCCAUGUGCAUGGGAUCGAGAAGAAUUG |  |  | 159 nM | 41.9 nM
AAGUUAUUAGGAUAUACUUGUGCGAACCAAACGUUGAUAUUACAUGAGGAUCACCCAUGUAGAAGGAAUAAAAA |  |  | 35.7 nM | 25.1 nM
AAGUUCUGUGAGAAGGCGCCCUUUGCGGUUGGGCGAGGAUAUCACAUGAGGAUCACCCAUGUCGGUGCAUCAGACAGCGUAUUU |  |  | 810 nM | 156 nM
AAGUUGACAGGAUAUACUUGGGCAACUUAUAUACUAAUAUAACAUGAGGAUCACCCAUGUAGAAGGGUCAGAAA |  |  | 54 nM | 72.5 nM

Sequence | apparent Kd [1] | apparent Kd [2] | apparent Kd [3] | apparent Kd [4]
AAGUUUUUACAAGGAUAUCAAUUUUAUCUUAAUUCAACAUGAGGAUCACCCAUGUAACAAUGGAGUGAGAAGGUGUAAUGGCUU | 617 nM | 234 nM |  | 
AAUAAAAUGAUGUUACAUGAGGAUCACCCAUGUAAGUGAUGGAGAAGGUCCCACGACUUGGGCGGGAAGGAUAUUCAGAGCAUA | 16.8 nM | 10.3 nM |  | 
AAUAAACAUGAGGAUCACCCAUGUGGUGGCCCAUGAGGAUAUCCGUACGCAAUGCGCACAGGAGAAGGCAUAGCCA | 33.9 nM | 90.8 nM |  | 
AAUAACAGAGGAUAUACUAUUUUAUGUAUUUAUUAUUUUAAACAUGAGGAUCACCCAUGUAGAAGGCUGAUUGA |  |  | 29.9 nM | 28.4 nM
AAUAACAGAGGAUAUACUAUUUUAUGUGUUUGUUAUUUUAAACAUGAGGAUCACCCAUGUAGAAGGCUGAGUAA |  |  | 26.7 nM | 26.9 nM
AAUAACAGAGGAUAUACUAUUUUAUGUGUUUGUUGUUUUAAACAUGAGGAUCACCCAUGUAGAAGGCUGAGUAA |  |  | 24.3 nM | 30.4 nM
AAUAACAGAGGAUAUACUGUUUUAUGUGUUUAUUGUUUUGAACAUGAGGAUCACCCAUGUAGAAGGCUGAAUGA |  |  | 26.1 nM | 26.2 nM
AAUAGAAAGAUUAAUAUGAUUACAUGAGGAUCACCCAUGUAUAAGGAUAUCGACGUCAAUGACGUCGAGAAGGUAUACAUAAUA |  |  | 15.7 nM | 34 nM
AAUAUAAAGAGCUGGACCUUAAUAACAUGAGGAUCACCCAUGUAGGAUAUCAGCACGAUAAGUGCUGAGAAGGACAUCCAGCUC |  |  | 14.4 nM | 15.1 nM
AAUAUAAGAGCUGGUAAAUAAAUCACAUGAGGAUCACCCAUGUAGGAUAUCAGCACGAUAAGUGCUGAGAAGGACAUCCAGCUC |  |  | 13.4 nM | 14.6 nM
AAUAUGUUGCAGAAGGUUAUUUUUAUAACGAUCCACUUGACAUGAGGAUCACCCAUGUAAUUGUUGAAGGAUAUGCAAUAUAUU |  |  | 6.79 nM | 7.11 nM
AAUCCACAUGAGGAUCACCCAUGUCAGGAUAUCGCGCGCGCGUUUUCGGUCUUUCGCGCGAGAAGGGACGGCUG |  |  | 17.7 nM | 23.5 nM
AAUGAGCAGUAGAAGGCAUGUCUACGGACAUGAGGAUCACCCAUGUUGUGAAUCCGAAAGGAGCGUGAGGAUAUACUGCUCUAA | 85.6 nM | 18.8 nM |  | 
AAUGGCGUGAUAACGCUAAUUACAACAUGAGGAUCACCCAUGUAGGAUAUCCUACCGAAAUGGUAGGAGAAGGACAAGCAAUGA |  |  | 30.4 nM | 23.5 nM
AAUUAACAUGAGGAUCACCCAUGUGAGGAUAUGAUAUUACUUGGACAGCUAUGAUCAAUCAGAAGGCACAUCUU |  |  | 22.3 nM | 28.5 nM
AAUUAACUCACAGGAUAUAGCAGAGGUCGAGUGAACUUACAGGCGACUAGGCUAGAAGGGUGACCACAUGAGGAUCACCCAUGU | 834 nM | 117 nM |  | 
AAUUAAUUAAUUAAUAUACAUGAGGAUCACCCAUGUAAGAUCAAGGAUAUCAGCUCGAUUAGAGCUGAGAAGGUGAUCACAUGU | 357 nM | 501 nM |  | 
AAUUAGGUCACAGGAUAUACAACAUCCAUUGCUGUAGAAGGGUGUCACAAUCAUAUCUGACAUGAGGAUCACCCAUGUUUCCAC | 85.8 nM | 33.3 nM |  | 
AAUUAUUUAUGAGGAUAUUGUGGUGAAACACCACAAGAAGGCAUGAUACACAUGAGGAUCACCCAUGUGAGCCUGAUGCUUAUG |  |  | 16.7 nM | 20.1 nM
AAUUGACACGUAGGAUAUCGAACUAUUUUAACACGAGAAGGACGUACAUGAGGAUCACCCAUGUUUAAUGGAGUAGAUAAGUUG |  |  | 154 nM | 290 nM
AAUUGACACGUAGGAUAUCGAUCUAAAUUAACUCGAGAAGGACGUACAUGAGGAUCACCCAUGUUUAAUGGAGUAGAUAUGUUG |  |  | 121 nM | 398 nM
